KCNQ1 pot: potentiators or activators of KCNQ1 channel, primary screen, cell-based, thallium flux, high-throughput; actives 0.35% (n = 310,000); CHO-K1 KCNQ1, thallium flux FluxOR fluorescence; hits give high values; B-score at 10 µM;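 active means fluorescence ratio B-score, a plate-corrected score, at least three library SD, with initial intensity B-score within 5 SD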
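Medium – assay buffer, equal DMSO in all wells · Material – CHO-K1 cell line with stable KCNQ1 potassium channel expression · Signal – kinetic FluxOR thallium fluorescence, 10-s 1-Hz baseline, 110-s post-stimulus read · Compound – single concentration per compound, DMSO matched to controls · Schedule – 37 °C overnight plating, 90-min dark dye load, 20-min compound pretreatment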
KCNK9 block: KCNK9 potassium channel inhibitors, primary screen, HEK293 cells, thallium flux; Potassium channel subfamily K member 9 (Homo sapiens), Q9NPC2; FluxOR thallium flux fluorescence; hits give low values; B-score at 10 µM; actives 1.2% (n = 310,000); AID 488922, 2010;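 active means ratio B-score over 3 SD below the library mean, with starting fluorescence within 5 SD of its mean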;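 further: negative B-score means less thallium flux so channel inhibition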
KCNQ1 inh: inhibitors of human KCNQ1 channel, primary screen, cell-based, thallium flux, high-throughput | Potassium voltage-gated channel subfamily KQT member 1 (Homo sapiens), P51787 | CHO-K1 KCNQ1, FluxOR thallium flux fluorescence; hits give high values | B-score at 10 µM | actives 1.3% (n = 310,000) | AID 2642, 2010;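 active means compounds whose thallium flux B-score, printed positive for inhibition, exceeds three library SD while starting fluorescence stays within three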;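 further: channel opened by potassium depolarization with thallium stimulus after 20 min compound exposure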
KCNK3 block: human KCNK3 channel inhibitors, primary screen, CHO cells, FluxOR thallium flux, B-score; Potassium channel subfamily K member 3 (Homo sapiens), O14649; FluxOR fluorescence; hits give low values; B-score at 10 µM; actives 0.84% (n = 340,000);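 active means B-score under library mean minus 4 SD, starting fluorescence ratio at most library mean plus 5 SD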;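 further: more negative B-score means stronger inhibition of thallium flux through KCNK3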
hERG rescue: hERG rescue from dofetilide block, primary screen, cell-based, CHO-hERG, FluxOR thallium flux, dofetilide IC70 | dofetilide IC70 present | activation (rescue from dofetilide block), less the hit threshold, % at 10 µM | actives 0.51% (n = 310,000) | AID 1511, 2009;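 active means activation above the mean of controls blocked by dofetilide plus 5 SD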;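 further: thallium influx through hERG after potassium depolarization seen as dye fluorescence rise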
KCNK9 block conf: KCNK9 potassium channel inhibitors, confirmation, HEK293 cells, thallium flux, duplicate; shares compounds with KCNK9 block; inhibition, % at 10 µM; actives 43% (n = 4,900); FluxOR thallium flux fluorescence; AID 492992, 2010;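 active means thallium signal inhibited by more than 5 SD of the compound-free buffer control wells, on both duplicate plates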;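 further: 0% = assay buffer control wells without compound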
Kir2-1 spec: mouse Kir2.1 channel inhibition, confirmation, selectivity assay for KCNK9 modulator project, cell-based, HEK293, thallium flux. shares compounds with KCNK9 block. Kir2.1 cells, FluxOR thallium flux fluorescence. inhibition, % at 10 µM. actives 4% (n = 4,900). AID 492993, 2010;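 active means thallium signal drop more than 5 SD beyond the mean of the no-compound control wells, seen in both duplicate plates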;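 further: signal is fluorescence rise after thallium addition divided by baseline fluorescence; plate controls were assay buffer only for no effect and full block by chlorpromazine control for full effect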
HEK293 Tl ctr: thallium flux in non-induced HEK293 cells, confirmation, counter-screen for KCNK9 inhibitor project, cell-based, second counter screen, non-induced KCNK9-HEK293; shares compounds with KCNK9 block; FluxOR thallium flux; inhibition, % at 10 µM; actives 40% (n = 4,900); AID 492997, 2010;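 active means thallium signal drop beyond 5 SD of the untreated control mean, on both duplicate plates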;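 further: plate controls were buffer only IC0 wells for no effect and SID17386958 at its maximal inhibitory level for full effect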
* marks the source's active call; other numbers are inactive results; i = inactive; x = not tested or not shown. Only some compounds are listed: those with a hit (about 3.1% of all), similar ones and a draw of the others.

SMILES	KCNQ1 pot	KCNK9 block	KCNQ1 inh	KCNK3 block	hERG rescue	KCNK9 block conf	Kir2-1 spec	HEK293 Tl ctr
O=C(CCC(=O)Nc1cccc(Cl)c1)N/N=C/c1cc([N+](=O)[O-])ccc1O	i	i	i	i	-6.0	x	x	x
COc1ccc(/C=C/c2nc3ccccc3n2Cc2ccccc2OC)cc1	i	i	i	i	-14.6	x	x	x
COc1ccc(CCc2nnc(CCC(=O)NCC3CCCO3)o2)cc1 (stereo unspecified)	i	i	i	i	-5.9	x	x	x
COc1ccc(-c2nc(C#N)c(NC(C)c3ccccc3)o2)cc1OC (stereo unspecified)	i	i	i	i	-11.5	x	x	x
COc1ccc(OC)c(C(=O)CN2CCN(S(=O)(=O)c3ccc(Br)cc3)CC2)c1	i	i	i	i	-8.5	i	i	i
CCCCCCCCNc1nc(Cl)nc(NCc2ccco2)n1	i	i	i	i	-7.1	x	x	x
CN(Cc1ccc(F)cc1)C(=O)c1cc(COc2ccc(F)cc2F)on1	i	i	i	i	4.1	x	x	x
O=C(/C=C/c1ccccc1)NC(NC(=S)Nc1ccc(Cl)cc1Cl)C(Cl)(Cl)Cl (stereo unspecified)	i	i	i	i	-12.8	i	i	i
CCCN(Cc1nnc(-c2cccs2)o1)C(=O)CN1C(=O)NC2(CCCCC2)C1=O	x	x	x	i	x	x	x	x
COc1ccc(S(=O)(=O)N2CC3CCCN3c3ccc(C(F)(F)F)cc32)cc1 (stereo unspecified)	i	-18.1*	i	i	-3.3	72.5%*	i	44.0%*
Cc1ccc(SCCNC(=O)c2ccc([N+](=O)[O-])c(C)c2)cc1	i	i	i	i	-6.8	i	i	i
O=[N+]([O-])c1ccc(N2N=C(c3ccccc3)CC2c2ccccc2O)cc1 (stereo unspecified)	i	i	i	i	-6.7	x	x	x
CN(C)C(C(=O)Nc1cc(Cl)cc(Cl)c1)c1ccccc1 (stereo unspecified)	i	-10.1*	i	i	-23.4	43.5%*	i	29.5%*
CCOC(=O)CN(C(=O)COc1nc(-c2ccccc2)cc(C)c1C#N)c1ccccc1C	i	i	i	i	-10.9	i	i	i
Cc1ccccc1N1CCN(C2CCCN(C(=O)c3cnsn3)C2)CC1 (stereo unspecified)	i	i	i	i	-10.0	i	i	i
CCCCn1c(N)c(N(CCOC)C(=O)c2ccc(S(=O)(=O)N3CCCCCC3)cc2)c(=O)[nH]c1=O	i	i	i	i	-16.1	x	x	x
COCCN(Cc1nc(C(c2ccccc2)c2ccccc2)no1)C(C)C	i	-8.66*	i	i	-4.0	i	i	i
COc1cc(NC(=O)c2ccc(NC3=NC4CS(=O)(=O)CC4S3)cc2)cc(OC)c1OC (stereo unspecified)	i	i	i	i	-7.3	x	x	x
COc1ccc(OC)c(-n2c(SCC(=O)Nc3cccc(S(N)(=O)=O)c3)nc3ccccc3c2=O)c1	i	-12.8*	i	i	-9.0	56.5%*	i	34.5%*
O=C(c1cccc(N2CCCC2=O)c1)N1CCN(c2cccc(Cl)c2)CC1	i	i	i	i	-5.5	x	x	x
CCc1ccc(N(C(=O)c2snc(C(N)=O)c2N)C(C(=O)NCC2CCCO2)c2cccs2)cc1 (stereo unspecified)	i	i	i	i	-18.4	i	i	i
O=C(CSc1ccc(-c2ccc(Cl)cc2)nn1)N1CCCc2ccccc21	i	i	i	i	-15.4	i	i	i
N#C/C(=C/c1ccc(CNC(=O)C(=O)Nc2cc(Cl)cc(Cl)c2)o1)C(=O)NCc1cccnc1	i	-10.4*	i	i	-7.5	i	i	i
Cc1ccc(N=Nc2c(O)ccc3n[nH]nc23)cc1	i	i	i	i	-8.6	i	i	i
O=C(NNC(=S)NC1CCCCC1)c1ccccc1Br	i	i	i	i	-5.8	x	x	x
SMILES	KCNQ1 pot	KCNK9 block	KCNQ1 inh	KCNK3 block	hERG rescue	KCNK9 block conf	Kir2-1 spec	HEK293 Tl ctr
O=c1nc(SCc2ccc(Cl)cc2)nc(-c2ccccc2)[nH]1	i	i	i	i	-8.1	i	i	i
COc1cccc2[nH]c3c(N4CCCCC4)ncnc3c12	i	i	i	i	-10.1	x	x	x
Clc1cccc(-c2cc3nc4c(c(NCc5ccco5)n3n2)CCCC4)c1	i	-9.41*	i	i	-11.7	29.5%*	i	32.5%*
Cc1cc2c(=O)n(C)c(SCC(=O)Nc3ccc(F)cc3)nc2s1	x	x	x	i	x	x	x	x
CCOc1ccc(/C=C2\SC(=S)N(CCC(=O)Nc3cccc(C(=O)O)c3)C2=O)cc1	i	i	i	i	-10.1	i	i	i
O=C(c1ccco1)N1CCN(C2c3ccccc3-c3ccccc32)CC1	i	i	i	i	-12.7	x	x	x
CC(C)=CC1C=C(C)C(C)C2C(=O)NNC(=O)C12 (stereo unspecified)	i	i	i	i	-0.9	x	x	x
O=C(Nc1ccc(Cl)cc1Cl)NC1CCCC1	i	i	i	i	-12.7	x	x	x
CN(CC(=O)Nc1ccc(Cl)c(C(F)(F)F)c1)C(=O)C1CSC2(C)CCC(=O)N12 (stereo unspecified)	i	i	i	i	-9.2	x	x	x
CCn1cnc2c1c(=O)n(CC(=O)NCC(C)C)c(=O)n2Cc1ccccc1	i	i	i	i	-2.5	x	x	x
Cc1cc(Oc2ccc3ccccc3c2)nc(SCC(=O)c2ccccc2)n1	i	-13.3*	i	i	-10.1	75.5%*	i	38.5%*

Screening results deposited in PubChem by Johns Hopkins Ion Channel Center.
